Experimental data published in the EternaBench riboswitch data.

Tested on: MS2 coat protein
Assay: apparent Kd, MS2 coat protein; higher = weaker binding; RNA-MaP array; FMN 200 µM where present
Outline: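 Designs were transcribed by stalled E. coli RNA polymerase on Illumina sequencing-chip clusters. They were titrated with SNAP-549-labelled MS2 coat protein from 0.7 or 1.5 nM, doubling to 3 µM, without and then with constant ligand. Buffer: 100 mM Tris-HCl pH 7.5, 80 mM KCl, 4 mM MgCl2, BSA, DTT, yeast tRNA, Tween-20. Green signal was normalised to red-channel RNA signal and control-cluster median Fmax. Apparent Kd is the median of filtered per-cluster binding-curve fits.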

[1] = designed as: OFF switch for flavin mononucleotide, no ligand
[2] = ligand present: flavin mononucleotide, designed as: OFF switch for flavin mononucleotide
[3] = designed as: ON switch for flavin mononucleotide, no ligand
[4] = ligand present: flavin mononucleotide, designed as: ON switch for flavin mononucleotide

| Sequence | apparent Kd [1] [µM] | apparent Kd [2] [µM] | apparent Kd [3] [µM] | apparent Kd [4] [µM] |
| --- | --- | --- | --- | --- |
| AUGUAGCUAGGAUAUACAUAGAUACAGAUUCAUGUAGAACUACAUGAGGAUCACCCAUGUAGAAGGAGCUAAAA | 0.0287 | 0.0504 | – | – |
| AUGUAUCACACAGGAUAUACAUGAGGAUCACCCAUGUGUCCUCCGUAAUUGACACCAAUUACGCUGUAGAAGGGUGUGAUACAU | 0.274 | 0.204 | – | – |
| AUGUUACAUGAGGAUCACCCAUGUGAGGAUAUGUGUACUGGUAAAAAAGUGUUUGGCCACAGAAGGCAUUUGGA | 0.0291 | 0.0312 | – | – |
| AUGUUAGGAGGAUAUCGAUUUCAGGACAUGAGGAUCACCCAUGUACUAAAAGUCGUGGUUCGAGAAGGCCUAACUU | 0.0175 | 0.0235 | – | – |
| AUGUUAUUCUGAGGAUAUUGUUUAUUCUUCUCACAUGAGGAUCACCCAUGUUUCCGUGUUUACCGCAAGAAGGCAGUUUUGUUU | 0.0299 | 0.0275 | – | – |
| AUGUUGAGCAGUGUAUUAAGAUCACAUGAGGAUCACCCAUGUAGAAGGCACGAGCUGAUCGCUCGUGAGGAUAUACAUCACUGC | 0.0103 | 0.11 | – | – |
| AUUAAACAUGAGGAUCACCCAUGUCAACAAAGUCGAGGAUAUGGGCAUAUUAUCUAAUAACCAGAAGGCGAAUAAU | – | – | 0.182 | 0.0459 |
| AUUAACUACAUAGGAUAUUGUUACAUGAGGAUCACCCAUGUUAUAUGGGAACUAGGAAUAUUUGUCAAGAAGGAUGUGGUUACA | – | – | 0.232 | 0.033 |
| AUUACAUGAGGAUCACCCAUGUACAGAACGUUUCAUUACAGUGAGGAUAUACGAAAUGUAAAAGCGUAGAAGGCACUGGGUACA | – | – | 0.0295 | 0.0222 |
| AUUAGGUCAGGAUAUACAUGAGGAUCACCCAUGUAGGUGGAACCUUUAUCGGGUGACCGUAGAAGGGACAUCAA | 0.0411 | 0.0763 | – | – |
| AUUAUACAUGAGGAUCACCCAUGUCAACAAAGUCGAGGAUAUGGGCAAAUAAAAUAAGAACCAGAAGGCGAAUAAU | – | – | 0.238 | 0.061 |
| AUUAUAUAGGAAGGAUAUAGAAUAUUAUUUUAACAUGAGGAUCACCCAUGUAACCUUAUGUGUAGCUAGAAGGUCCAUUUGUUA | – | 0.315 | – | – |
| AUUAUUAAGGUAGGAUAUAGUAUAAUAAUUAAAUUAGAAGGAUCUCACAUGAGGAUCACCCAUGUAAGAGGAUCACCCAUGUAU | 0.0103 | 0.0104 | – | – |
| AUUAUUAUAUUAUACAUGAGGAUCACCCAUGUUAUAAGUCAUGAGGAUAUGGUUAUGUAGAUUUGCCAGAAGGCAUUUAACUUA | – | – | 0.0149 | 0.00991 |
| AUUAUUGACAUAGGAUAUUGUUACAUGAGGAUCACCCAUGUUAUUUGGGAACUAGGAAUAUUUUACAAGAAGGAUGUUGUUAAA | – | – | 0.091 | 0.0793 |
| AUUAUUGACGUAGGAUAUUGUUACAUGAGGAUCACCCAUGUUAUUUGGGAACUAGGAAUAUUUUACAAGAAGGACGUUGUUAAA | – | – | 0.0749 | 0.0921 |
| AUUAUUGGCUAAGGAUAUGGAUACAUGAGGAUCACCCAUGUAUUUUUUGUGAUCAUAUAAAUGAUCCAGAAGGUAGCUGUUUAU | 0.0231 | 0.0701 | – | – |
| AUUAUUUAAGUCAGGAUAUCGUAUUUAUUUAAAUACGAGAAGGGACAUGAGGAUCACCCAUGUAAUAAAUUUUA | 0.0142 | 0.0204 | – | – |
| AUUAUUUAAGUCAGGAUAUCGUAUUUAUUUAAAUACGAGAAGGGACAUGAGGAUCACCCAUGUAAUAAAUUUUU | 0.0169 | 0.0229 | – | – |

| Sequence | apparent Kd [1] [µM] | apparent Kd [2] [µM] | apparent Kd [3] [µM] | apparent Kd [4] [µM] |
| --- | --- | --- | --- | --- |
| AUUCUGCUCGCAGGAUAUCAGGAAAUGUUGAUCUUCUGUAUCUCCUACAUGAGGAUCACCCAUGUUGAGAAGGGCGAUGGCAAU | 0.0657 | 0.4 | – | – |
| AUUGACUGAGGAUAUUGUACUGCUGACAUGAGGAUCACCCAUGUAUGCUAACUCGGCCGUCGAGAAGGCAGUCAUG | 0.0292 | 0.0173 | – | – |
| AUUGAUGUUGAGGAUAUGCUUUUAUUUAUAAUAGCAGAAGGCGAUACAUGAGGAUCACCCAUGUUCAUGGUAGU | 0.0622 | 0.067 | – | – |
| AUUGAUGUUGAGGAUAUGCUUUUAUUUGUUCUUGCAGAAGGCGAUACAUGAGGAUCACCCAUGUUCAUGGAAGU | 0.0516 | 0.0466 | – | – |
| AUUGUGUGAGGAUAUUAGCAGUAGACGAAUGGAGUCGUGGCUGAGAAGGCACAUGAGGAUCACCCAUGUUCCUU | – | 0.0883 | – | – |
| AUUGUUGUUGUGAGGAUAUCGUUGAUUUUUUGAAACGAGAAGGCACAUGAGGAUCACCCAUGUUAGUUGUUGGU | 0.0964 | 0.311 | – | – |
| AUUUAAAAGCAGAAGGGCAAGGUGGAUCCCUCACAUGAGGAUCACCCAUGUCUAGGCUUUACCGUGCAGGAUAUGCAAGUAAUA | – | – | 0.026 | 0.0585 |
| AUUUAGUGAGGAUAUGUGGCUUCGAUCGUGAGAUCGAGGCUACAGAAGGCACAUGAGGAUCACCCAUGUUCCUC | 0.0376 | 0.498 | – | – |
| AUUUAGUGCGAGAAGGCGUGGUCACAUGAGGAUCACCCAUGUCAGUACACGAGGAUAUCGAUCCGCUAUGUAAACCUAGGCGGC | – | – | 0.101 | 0.00689 |
| AUUUAUGGCCAGAAGGACAUGAGGAUCACCCAUGUAGGAUAUGGACGAUUUUACUCGGCGGUUCGUUUAGGAAGCACCGGCGGU | – | – | 0.00858 | 0.00591 |
| AUUUAUGGCCAGAAGGACAUGAGGAUCACCCAUGUAGGAUAUGGACGAUUUUGCUCGGCGGUUCGUUUAGGAAUCACCGGUGGU | – | – | 0.00788 | 0.00638 |
| AUUUCGUCAGGAUAUCCUAGUAAUUGUUUCAUAUUUACGAAGGAGAAGGGACAUGAGGAUCACCCAUGUUGGUC | 0.0587 | 0.13 | – | – |
| AUUUGACAUGAGGAUCACCCAUGUGAGGAUAUCGUUAUUUACUUUGUUUAUAGUAUCUCGAGAAGGCACAUUUG | 0.0633 | 0.22 | – | – |
| AUUUUACAUGAGGAUCACCCAUGUUUUGGCGGGUCAGGAUAUAGAUCGGAUGAGUUCUGGCUAGAAGGGACAUGUA | – | – | 0.054 | 0.106 |
| AUUUUAUAAUAGAAGGAGGACUUCAUGAGGAUCACCCAUGUGUUAGUACUUAGGAUAUGUAAUAACAUGAGGAUCACCCAUGUC | – | – | 0.0383 | 0.0433 |
| AUUUUGUCAGGAUAUGACUAGUAGGACGAGAGUGCUACUACUUAGAAGGGACAUGAGGAUCACCCAUGUAUUCC | 0.016 | 0.0174 | – | – |
| CAAAACAUCUCCGUGUUUGUCGAACAUGAGGAUCACCCAUGUAGAAGGCAUCGCGCGACGCAGGAUGAGGAUAUACGCUGGAUG | 0.00643 | 0.011 | – | – |
| CAAACAAGUGCGAGCUGACACAUGAGGAUCACCCAUGUAACACAGGAUAUCUGUCAAGGCGUGAAAGAGAAGGGUGGUCGGAAA | – | – | 0.226 | 0.375 |
| CAAAUCUGAGGAUAUCGAUUUUUGUACAUGAGGAUCACCCAUGUCCUUUUUAUUAAAUCCCGAGAAGGCAGUGUAU | 0.0271 | 0.0312 | – | – |

| Sequence | apparent Kd [1] [µM] | apparent Kd [2] [µM] | apparent Kd [3] [µM] | apparent Kd [4] [µM] |
| --- | --- | --- | --- | --- |
| CAACCGUUGCAGAAGGUUAAAUAAAUUCUCUUCUUGUUUACAUGAGGAUCACCCAUGUUUUUGUUGAAGGAUAUGCAAGGGUUG | 0.00559 | 0.00579 | – | – |
| CAAUCGGCACAGAAGGGUGACAUGAGGAUCACCCAUGUAGCGUGGCACUCAGGAGGAGCCACGCCACAGGAUAUGUGCCAGCAC | – | – | 0.0505 | 0.0538 |
| CAAUUGGCACAGAAGGGUGACAUGAGGAUCACCCAUGUAGCGUGGCACUCAGGAGGAACCACGCCACAGGAUAUGUGCGGGCAC | – | – | 0.065 | 0.0766 |
| CAAUUGGCACAGAAGGGUGACAUGAGGAUCACCCAUGUAGCGUGGCUCUCAGGAGGAGCCACGCCACAGGAUAUGUGCGGGCAC | – | – | 0.0332 | 0.0632 |
| CACAAGAAAGUCGAAGGUUGAAGUAGAAGGACAACAACAUGACAUGAGGAUCACCCAUGUGCCAUGUAGGAUAUGCUUUAAUCG | 0.00914 | 0.00828 | – | – |
| CACAAUCUAUCUGAGGAUAUCAUGAAAAAAACAUGAGGAUCACCCAUGUGCAGGAAAACUGCAUAUGAGAAGGCAGAUAGAUUGC | – | – | 0.613 | 0.0291 |
| CACAUGUGAGGAUAUGUAAUAAAGGCGACGCGGGUCGCCCGACAGAAGGCACAUGAGGAUCACCCAUGUGAUGA | 0.037 | 0.098 | – | – |
| CACCGUUAGAGAGGAUAUCGUACAUGAGGAUCACCCAUGUAAUAAAUGAGAAUUUCGGAUGUAUGCGAGAAGGCUCGAAUCGGC | 0.0534 | 0.0407 | – | – |
| CACCGUUAGUGAGGAUAUAGUACAUGAGGAUCACCCAUGUAAUAAAUGAGAAUUUCGGAUGUAUGCUAGAAGGCACAAAUCGGC | 0.0604 | 0.0658 | – | – |
| CACGUCCUCACAGGAUAUGCUGGACUUUGUCCAGCAGAAGGGUGAAACAUGAGGAUCACCCAUGUUAGGACGUGUAUAUUUAAU | – | – | 0.0867 | 0.625 |
| CACUCAGGCACAUGAGGAUCACCCAUGUCCCGGAAGCCGAGACAGGAUAUGUGCCUCGAAUGUGCACAGAAGGGUCUACUAUGU | – | – | 0.374 | 0.264 |
| CAGAAGUCAGGAUAUCCAUGGCGGCACUUGCGUGGUGGCGUGGAGAAGGGACAUGAGGAUCACCCAUGUAAAGU | 0.0587 | 0.0617 | – | – |
| CAGAAGUCAGGAUAUGCAUGGCGGGACUUGCGUCGUGGCGUGCAGAAGGGACAUGAGGAUCACCCAUGUAAAGU | 0.0535 | 0.0697 | – | – |
| CAGACGUGAGGAUAUCUGAUGUCUAACUUCGGUUAGACAUCAGAGAAGGCACAUGAGGAUCACCCAUGUCUGAA | 0.0768 | 0.309 | – | – |
| CAGAUAAAAGUGUGGUCCUCGACAUGAGGAUCACCCAUGUACGAGGAUAUGUAAUAUACGGUAUAGCAGAAGGCGUAUGGGUGU | 0.0377 | 0.0362 | – | – |
| CAGAUAGGUGUGAGGAUAUAUCGUUAGCAAUGGCUAUAGAAGGCACAUGAGGAUCACCCAUGUGAGAUUGGCGU | 0.0213 | 0.0205 | – | – |
| CAGCAUCAUGUAGGAUAUGCGUGGCGAAGCUAUGCAGAAGGACAUGAGGAUCACCCAUGUCUUACCUAGCGUACUAGGUUGCUG | 0.0073 | 0.0166 | – | – |
| CAGCCCUGAGGAUAUCCACCCUCGUACAUGAGGAUCACCCAUGUCUCCCUCUGGGCUUUCGGAGAAGGCAGGUAUC | 0.069 | 0.0585 | – | – |
